Hits are enriched below; roughly 2% of the tested compounds scored in any of these assays.
RAD52 anneal inh – blocks human RAD52 DNA annealing. recombinant RAD52 DNA annealing, FRET fluorescence. inhibition, % at 18.7 µM. 360,000 compounds, 0.46% hits;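 active = every replicate showing at least 50% inhibition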
PglD DTNB – blocks C. jejuni PglD acetyltransferase activity; purified PglD enzyme, DTNB colorimetric CoA detection; inhibition, % at 12.5 µM; 360,000 compounds, 0.098% hits; AID 602405; in the data active = inhibition above about 16%, passing the limit was not always enough
E-sel inducer – induces E-selectin expression in human endothelial cells | AID 686992 | P16581 | 260,000 compounds, 0.37% hits | HUVEC E-selectin immunofluorescence imaging; normalized: neutral wells 0, TNF-alpha wells 100 | activation, % at 7.58 µM;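 active = mean E-selectin-positive cell signal at least 10% of the positive control, reached in at least 60% of replicates, without over 20% cell loss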
Target sequence (P16581 whole entry, looked up): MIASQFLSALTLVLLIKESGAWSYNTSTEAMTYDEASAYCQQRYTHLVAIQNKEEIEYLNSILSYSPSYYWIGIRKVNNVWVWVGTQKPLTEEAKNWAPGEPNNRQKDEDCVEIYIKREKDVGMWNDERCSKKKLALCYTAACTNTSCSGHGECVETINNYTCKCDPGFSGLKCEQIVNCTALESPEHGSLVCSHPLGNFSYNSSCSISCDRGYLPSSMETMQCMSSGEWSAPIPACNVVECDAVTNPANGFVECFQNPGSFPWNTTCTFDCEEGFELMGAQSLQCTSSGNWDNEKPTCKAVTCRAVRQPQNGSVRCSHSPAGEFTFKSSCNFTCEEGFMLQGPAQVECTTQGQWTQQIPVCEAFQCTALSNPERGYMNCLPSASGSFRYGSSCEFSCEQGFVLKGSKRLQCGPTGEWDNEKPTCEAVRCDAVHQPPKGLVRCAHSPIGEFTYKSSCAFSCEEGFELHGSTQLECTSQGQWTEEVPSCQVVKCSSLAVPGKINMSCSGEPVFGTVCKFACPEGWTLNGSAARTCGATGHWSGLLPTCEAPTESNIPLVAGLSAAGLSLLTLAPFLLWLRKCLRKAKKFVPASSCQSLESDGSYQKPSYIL
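Test system: HUVEC | Signal: Immunofluorescence imaging | Read-out: Percent E-selectin-positive cells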
RAD54 branch – blocks human RAD54 Holliday junction branch migration. FAM/BHQ fluorescence. 360,000 compounds, 0.14% hits. Q92698. inhibition, % at 10.4 µM;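 active = mean normalized replicate activity at least 40 and at least half of replicates scoring 40 or more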;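 note: 0% = median of neutral control wells and 100% = median of positive control wells; inhibitors cause a drop in the FAM fluorescence signal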
Xi reactivation – activators of X-chromosome reactivation in mouse fibroblasts; XiGFP mouse fibroblasts, % GFP-positive cells imaging, 3 d; cells co-treated with 5-aza-dC sensitizer; scaled so ellipticine positive control = 100%; activation, % at 7.58 µM; 360,000 compounds, 0.055% hits;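 active = mean normalized replicate activation at least 10% and every replicate at or above 10%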;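 note: 0% = median of on-plate neutral control wells and 100% = ellipticine 6 µM median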
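System: XiGFP fibroblasts, SV40-immortalized. Medium: DMEM plus 5-aza-dC sensitizer. Doses: single point. Timing: 3 d treatment, 15 min room-temperature fixation. Control set: ellipticine 6 µM.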
rRNA inh HTS – selective bacterial rRNA inhibition in E. coli; GFP signal change (wild-type ribosome), % (no concentration beside the values); 350,000 compounds, 1.6% hits; AID 720706; E. coli WT GFP vs humanized-ribosome RFP mutants, fluorescence, 24 h; active compounds read low; DMSO median 0, no signal -100;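 active = significant combined selectivity score with lowered wild-type GFP, culture density cut under 30%, mutant RFP and density less affected; inactive = any of these conditions unmet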
The depositor's hits bear a star; nt = no result given; ! = not confirmed by another sample.

SMILES	RAD52 anneal inh	PglD DTNB	E-sel inducer	RAD54 branch	Xi reactivation	rRNA inh HTS
O=C(N/N=C/c1ccc(N2CCOCC2)cc1)c1ccccc1NS(=O)(=O)c1cccs1	-33	nt	5	nt	0	-40*
O=C(Nc1ccccc1F)N1CCCCN2[C@@H](CO)[C@H](c3ccc(C4=CCCC4)cc3)[C@@H]2C1	nt	-3	-1	-1	0	-48
CO[C@@H]1CC[C@H]2CCN(C)C(=O)[C@H](C)CN(C)C(=O)c3cccc(C#N)c3OC[C@@H]1O2	2	1	0	1	0	3
Cc1cc(C)c2sc(NNC(=O)C3COc4ccccc4O3)nc2c1 (stereo unspecified)	-4	nt	83*	3	0	-45
COc1ccc(N2CCN(C(=O)C(=O)c3cccc([N+](=O)[O-])c3)CC2)cc1	-1	nt	0	nt	0	-4.6*
O=C(/C=C/C(=O)N1CCc2ccccc2C1)N1CCc2ccccc2C1	-41	nt	0	nt	0	-22*
COCc1n[nH]c(=S)n1-c1ccccc1	nt	1	nt	-3	nt	nt
O=C(Nc1ccc(N2CCN(C(=O)c3ccccc3)CC2)c(Cl)c1)c1ccc(Br)o1	-8	nt	nt	nt	nt	-23*
NNC(=O)CSCc1nc(-c2ccccc2)cs1	-7	nt	nt	nt	0	nt
C[C@@H]1CN([C@H](C)CO)C(=O)Cc2cc(NC(=O)Nc3ccc(F)cc3)ccc2O[C@@H]1CN(C)S(=O)(=O)c1ccc(Cl)cc1	12	-3	35*	1	0	1
COC(=O)c1cc2c(c3c4ccccc4n(S(=O)(=O)c4ccccc4)c13)C(=O)N(Cc1ccco1)C2	-44	nt	0	nt	0	-19
COCC#Cc1ccc2c(c1)O[C@@H](CN(C)Cc1ccccc1)[C@H](C)CN([C@H](C)CO)S2(=O)=O	-3	4	0	-3	-1	-35
Nc1ccc(C2(c3ccc(N)cc3)c3ccccc3C(=O)c3ccccc32)cc1	-26	nt	0	nt	0	-32*
CN(C)c1ccc(CNc2nc(-c3ccccc3)nn2S(C)(=O)=O)cc1	-8	-5	nt	9	0	-23*
COc1ccc(S(=O)(=O)N(C)C[C@@H]2Oc3ccc(NC(=O)CCCN(C)C)cc3C(=O)N([C@@H](C)CO)C[C@@H]2C)cc1	1	-4	57*	-2	0	1
O=C(CCc1ccccc1)c1nnc(-c2ccccc2)o1	-12	nt	0	nt	0	-23*
C[C@@H]1CN([C@H](C)CO)C(=O)c2cc(NS(=O)(=O)c3ccc(F)cc3)ccc2O[C@@H](C)CCCCO[C@@H]1CN(C)S(C)(=O)=O	4	1	44*	0	0	3
COCC(=O)N1[C@@H](CO)[C@@H]2c3ccccc3N(C(=O)c3ccccc3F)C[C@@H]21	1	-1	0	4	0	3
O=C(COc1ccc2ccccc2c1Br)N1CCCC1	-1	2	nt	2	0	-26*
COc1cccc(S(=O)(=O)Nc2ccc3c(c2)[C@@H]2C[C@@H](CC(=O)N(C)C)O[C@@H](CO)[C@@H]2O3)c1	8	-2	0	1	0	0
CCc1ccc(/C=N/NC(=O)c2cc(-c3cccc([N+](=O)[O-])c3)n[nH]2)cc1	-11	-6	nt	13	0	-19*
O=C(CSCc1c(Cl)cccc1Cl)Nc1cccnc1	-12	6	2	-5	0	-24*
Cc1nc(N2CCN(c3ccccn3)CC2)c2c(C)c(C(=O)Nc3ccc(F)cc3Cl)sc2n1	-11	2	43*	3	0	0
COc1ccc(-c2ccc(C3[C@@H]4CN(S(=O)(=O)c5cccc(C)c5)C[C@H]3N4)cc2)cc1 (stereo partly specified)	71*!	nt	0	nt	0	1
CN(C)C(=O)c1ccc(-c2ccc3c(c2)[C@H]2[C@H](CCN2C(=O)C2CCCC2)[C@@H](CO)N3C)cc1	-4	nt	0	nt	0	-16
SMILES	RAD52 anneal inh	PglD DTNB	E-sel inducer	RAD54 branch	Xi reactivation	rRNA inh HTS
Cc1cc(=O)oc2c3c(cc(OCC(=O)N[C@@H](Cc4ccccc4)C(=O)O)c12)OC(C)(C)CC3	-6	1	nt	-10	nt	-31*
C[C@@H]1CN([C@H](C)CO)S(=O)(=O)c2ccc(C#Cc3ccc(F)cc3)cc2O[C@@H]1CN(C)C(=O)c1ccccn1	-2	2	0	-9	0	-4
CC(=O)c1sc(NC(=O)c2c(F)cccc2F)nc1-c1ccccc1	-15	-2	nt	1	0	-10
CS/C(=N\S(=O)(=O)c1cccs1)Nc1ccc(Cl)cc1	-19	nt	-3	nt	0	-30*
O=C(Cc1n[nH]c(=O)c2ccccc12)OCC(=O)N(Cc1ccccc1)Cc1ccccc1	-30	-2	-3	-5	0	-24*
O=C(Nc1ccc(F)cc1)N1C[C@@H]2[C@H](c3ccccc31)[C@H](CO)N2C(=O)Cc1ccccc1	-7	3	0	6	0	-39
COc1cc(CN2C[C@@H]3N[C@H](C2)C3c2ccc(-c3ccccc3C)cc2)cc(OC)c1 (stereo partly specified)	64*	nt	-1	nt	0	-56
COc1ccccc1NC(=O)N1CC[C@H]2[C@@H]1c1cc(-c3ccc(F)cc3)ccc1N(C)[C@H]2CO	-10	3	0	1	0	2
CN(C)C(=O)[C@@H]1[C@@H](CO)[C@@H]2Cn3c(ccc(-c4ccccc4)c3=O)[C@H]1N2C(=O)C1CCCC1	-17	1	0	-1	0	2
C[C@@H]1CN([C@@H](C)CO)C(=O)c2cc(NC(=O)Nc3cccc4ccccc34)ccc2O[C@@H](C)CCCCO[C@@H]1CN(C)C(=O)CCCN(C)C	12	1	1	-1	0	2
COc1cccc(CC(=O)n2nc(N)c3cc4ccc(OC)cc4nc32)c1	3	3	0	-7	0	7
CCCCSc1n[nH]c(=S)c2nc[nH]c12	-8	2	0	14	0	nt
CCCC(=O)Nc1ccc2c(c1)C(=O)N(C)[C@H]1CC[C@H](CC(=O)NCCc3ccccc3)O[C@H]1CO2	-20	2	0	1	0	-2
O=C(C[C@@H]1CC[C@@H]2[C@H](COC[C@H](O)CN2Cc2ccncc2)O1)NCC1CC1	2	2	0	1	0	2
Cc1ccccc1C(=O)Nc1ccc(C(=O)N/N=C/c2ccncc2)cc1	0	nt	nt	nt	0	-29*
COc1ccc(-c2nc(N)nc(C)c2-c2ccc(Cl)cc2)c(O)c1	-10	2	59*	-7	0	-40
CS(=O)(=O)c1cccc(NC(=O)C2CC2)c1	-6	nt	nt	nt	0	3

Screens from PubChem BioAssay.
